The full list was thinned out, with hits kept by preference.
INS-1E ATP HTS = preserves ATP levels in cytokine-treated INS-1E cells; protection from cytokine-induced ATP loss, % at 10 µM; 20,000 tested, 0.1% active; INS-1E cytokine-induced death, ATP luminescence, 48 h; normalised: neutral wells 0, positive control 100;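 active means mean replicate protection from cytokine-induced ATP loss at least 50% and at least 75% of replicates each reaching 50%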
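Material: INS-1E rat cells; Quantity: 8000 cells/well; Buffer or medium: phenol-red-free RPMI with 5% fetal bovine serum; Probe or stimulus: cytokine cocktail of IFN-γ, TNF-α and IL-1β; Compound dosing: single test concentration per compound, delivered by pin transfer; Incubation: 48 h co-treatment, 10 min post-lysis read; Signal: CellTiter-Glo luminescence.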
T cruzi intra = inhibitors of intracellular Trypanosoma cruzi. intracellular Trypanosoma cruzi in host cells, plate reader. activity score (inhibition), % at 5.01 µM. 22,000 tested, 4.9% active; in the data active means activity score above about 55%;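 further: parasites and compound incubated about four days before reading; 0% = median of neutral control wells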
A1 apoptosis 2 = blocks A1, raising caspase activity | caspase activation, % (test concentration not listed) | AID 2465 | MEF A1-2A-BIM cells, caspase-Glo luminescence, 3 h; percent of clofoctol response, DMSO zero | 24,000 tested, under 10 active; in the data active means caspase activation above about 5.9%
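Material: mouse embryonic fibroblasts co-expressing A1 and BIM (A1-2A-BIM), primed for A1 dependence / Quantity: 2500 cells/well / Buffer or medium: RPMI-1640 growth medium with 10% FBS / Doses: 50 nL compound per well, pinned / Schedule: 3 h compound exposure at 37 °C / Signal: Caspase-Glo luminescence (DEVD substrate) / Measure: Caspase-3/7 activation, seen as rise in luminescence signal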
The depositor's hits bear a star.

Results for C[C@@H]1CN([C@@H](C)CO)C(=O)Cc2cc(NC(=O)Nc3cccc4ccccc34)ccc2O[C@@H]1CN(C)Cc1ccc2c(c1)OCO2 ?
INS-1E ATP HTS: -16; T cruzi intra: 53; A1 apoptosis 2: 0

Results for C[C@@H]1CN([C@@H](C)CO)C(=O)c2cccc(NC(=O)C3CCCCC3)c2O[C@@H]1CN(C)Cc1ccc(C(=O)Nc2ccccc2N)cc1 ?
INS-1E ATP HTS: 47; T cruzi intra: 61*

Results for C[C@@H]1CN([C@H](C)CO)C(=O)c2cc(NC(=O)Nc3cccc4ccccc34)ccc2O[C@@H]1CN(C)S(C)(=O)=O ?
INS-1E ATP HTS: 5; T cruzi intra: -6

What do the screens show for `COc1ccc(S(=O)(=O)Nc2ccc3c(c2)CC(=O)N([C@@H](C)CO)C[C@H](C)[C@@H](CN(C)Cc2ccc(C(F)(F)F)cc2)O3)cc1`?
INS-1E ATP HTS: -13; T cruzi intra: 83*; A1 apoptosis 2: 0

How did C[C@@H]1CN([C@H](C)CO)C(=O)Cc2cc(NC(=O)C3CCCCC3)ccc2O[C@@H]1CN(C)Cc1ccc(C(=O)Nc2ccccc2N)cc1 do in these assays?
INS-1E ATP HTS: -13; T cruzi intra: 54

What do the screens show for `COc1cccc(S(=O)(=O)N(C)C[C@@H]2Oc3ncc(-c4cccc(F)c4)cc3C(=O)N([C@H](C)CO)C[C@@H]2C)c1`?
T cruzi intra: 30

Results for C[C@@H]1CN([C@H](C)CO)C(=O)c2cccc(N(C)C)c2O[C@@H]1CN(C)Cc1ccc(C(=O)Nc2ccccc2N)cc1 ?
INS-1E ATP HTS: 8; T cruzi intra: 28

How did C[C@H]1CN([C@@H](C)CO)C(=O)Cc2cc(NC(=O)C3CC3)ccc2O[C@H]1CN(C)C(=O)Nc1ccccc1 do in these assays?
INS-1E ATP HTS: -1; T cruzi intra: -16; A1 apoptosis 2: 1

How did C[C@H](CO)N1C[C@H](C)[C@H](CN(C)S(=O)(=O)c2ccc(F)cc2)Oc2ncc(C#Cc3ccc(F)cc3)cc2C1=O do in these assays?
T cruzi intra: 66*; A1 apoptosis 2: -1

What do the screens show for `C[C@H](CO)N1C[C@H](C)[C@H](CN(C)Cc2ccc(Cl)c(Cl)c2)Oc2c(NC(=O)C3CCCCC3)cccc2C1=O`?
INS-1E ATP HTS: -41; T cruzi intra: 14

Results for C[C@H](CO)N1C[C@H](C)[C@H](CN(C)S(=O)(=O)c2cccs2)Oc2ncc(C#Cc3cccc(F)c3)cc2C1=O ?
T cruzi intra: 71*

How did C[C@@H]1CN([C@H](C)CO)C(=O)c2cccc(NC(=O)CCCCCC(=O)Nc3ccccc3N)c2O[C@@H]1CN(C)Cc1ccc(Cl)c(Cl)c1 do in these assays?
INS-1E ATP HTS: 3; T cruzi intra: 61*

How did C[C@@H]1CN([C@@H](C)CO)C(=O)c2cc(NC(=O)C3CC3)ccc2O[C@@H]1CN(C)C(=O)Nc1ccc(F)cc1 do in these assays?
INS-1E ATP HTS: 8; T cruzi intra: 9; A1 apoptosis 2: 0

What do the screens show for `COc1ccc(NC(=O)Nc2ccc3c(c2)C(=O)N([C@H](C)CO)C[C@H](C)[C@H](CN(C)Cc2ccc(C(=O)Nc4ccccc4N)cc2)O3)cc1`?
INS-1E ATP HTS: -9; T cruzi intra: 17; A1 apoptosis 2: 2

How did C[C@H](CO)N1C[C@H](C)[C@H](CN(C)S(=O)(=O)c2ccc(F)cc2)Oc2c(NC(=O)c3nc4ccccc4s3)cccc2C1=O do in these assays?
INS-1E ATP HTS: -37; T cruzi intra: 61*

How did COc1ccc(NC(=O)Nc2ccc3c(c2)CC(=O)N([C@@H](C)CO)C[C@@H](C)[C@@H](CN(C)Cc2ccc(C(=O)Nc4ccccc4N)cc2)O3)cc1 do in these assays?
INS-1E ATP HTS: -18; T cruzi intra: 60*; A1 apoptosis 2: 1

How did O=C(N/N=C/c1ccccc1O)c1ccccc1O do in these assays?
INS-1E ATP HTS: -135; T cruzi intra: 32

How did C[C@@H]1CCCCO[C@H](CN(C)Cc2ccccc2)[C@H](C)CN([C@H](C)CO)C(=O)c2cc(NC(=O)Nc3ccc4c(c3)OCO4)ccc2O1 do in these assays?
A1 apoptosis 2: 1

How did C[C@@H]1CN([C@H](C)CO)C(=O)Cc2cc(NS(=O)(=O)c3ccc(Cl)cc3)ccc2O[C@@H]1CN(C)Cc1ccncc1 do in these assays?
INS-1E ATP HTS: 0; T cruzi intra: 76*; A1 apoptosis 2: 1

What do the screens show for `C[C@H]1CN([C@@H](C)CO)C(=O)c2cccc(NC(=O)Nc3ccc4c(c3)OCO4)c2O[C@@H]1CN(C)CC1CC1`?
INS-1E ATP HTS: -11; T cruzi intra: 4; A1 apoptosis 2: 0

What do the screens show for `COc1cc(/C=C/C=N/NC(=O)c2ccccc2O)ccc1O`?
INS-1E ATP HTS: -10; T cruzi intra: -11

How did C[C@@H]1CN([C@H](C)CO)C(=O)Cc2cc(NS(=O)(=O)c3ccccc3)ccc2O[C@@H]1CN(C)S(=O)(=O)c1ccc(Cl)cc1 do in these assays?
INS-1E ATP HTS: 0; T cruzi intra: 68*

Results for C[C@@H]1CN([C@@H](C)CO)C(=O)c2cccc(NS(=O)(=O)c3cccs3)c2O[C@@H]1CN(C)Cc1ccc(C(=O)O)cc1 ?
INS-1E ATP HTS: 2; T cruzi intra: -13; A1 apoptosis 2: -1

Results for Cc1noc(C)c1S(=O)(=O)N(C)C[C@H]1Oc2c(NC(=O)C3CCOCC3)cccc2C(=O)N([C@@H](C)CO)C[C@H]1C ?
INS-1E ATP HTS: 10; T cruzi intra: -16; A1 apoptosis 2: -1

What do the screens show for `C[C@@H]1CCCCO[C@H](CN(C)C(=O)c2ccncc2)[C@@H](C)CN([C@@H](C)CO)C(=O)c2cc(NC(=O)c3ccncc3)ccc2O1`?
A1 apoptosis 2: -1

What do the screens show for `C[C@@H]1CN([C@@H](C)CO)C(=O)c2cc(NS(=O)(=O)c3ccc(F)cc3)ccc2O[C@@H]1CN(C)Cc1ccc(Oc2ccccc2)cc1`?
INS-1E ATP HTS: -33; T cruzi intra: 3

What do the screens show for `Cc1noc(C)c1NC(=O)N(C)C[C@@H]1OCCCC[C@@H](C)Oc2ccc(NC(=O)Nc3cccc4ccccc34)cc2C(=O)N([C@H](C)CO)C[C@@H]1C`?
INS-1E ATP HTS: 8; T cruzi intra: -6

How did C[C@@H]1CN([C@@H](C)CO)C(=O)Cc2cc(NS(=O)(=O)c3ccccc3)ccc2O[C@@H]1CN(C)Cc1ccc(-c2ccccc2)cc1 do in these assays?
INS-1E ATP HTS: -27; T cruzi intra: 58*

How did CC(C)NC(=O)Nc1ccc2c(c1)C(=O)N([C@@H](C)CO)C[C@@H](C)[C@H](CN(C)S(=O)(=O)c1cn(C)cn1)OCCCC[C@H](C)O2 do in these assays?
A1 apoptosis 2: 0

How did C[C@@H]1CN([C@@H](C)CO)C(=O)c2cc(NC(=O)Nc3cccc4ccccc34)ccc2O[C@@H]1CN(C)Cc1ccc(C(F)(F)F)cc1 do in these assays?
T cruzi intra: 59*

Results for Cc1noc(C)c1S(=O)(=O)Nc1ccc2c(c1)CC(=O)N([C@@H](C)CO)C[C@@H](C)[C@@H](CN(C)Cc1ccc(C(=O)Nc3ccccc3N)cc1)O2 ?
INS-1E ATP HTS: -5; T cruzi intra: 71*

Results for COc1ccc(S(=O)(=O)N(C)C[C@@H]2Oc3c(NC(=O)Nc4ccc(C(F)(F)F)cc4)cccc3C(=O)N([C@@H](C)CO)C[C@H]2C)cc1 ?
INS-1E ATP HTS: -7; T cruzi intra: 2; A1 apoptosis 2: -2
